# Experimental data pooled from the literature.
# Target: Vascular endothelial growth factor receptor 1 (FLT1, Homo sapiens, UniProt P17948)
SMILES,effect on,action,method,tested at,endpoint,result
Cc1ncc(C)n2nc(/C=C/c3nc(N4CCCC4)cc(N4CCOCC4)n3)nc12,enzyme activity,inhibitor,,10 µM,inhibition,-6%
O=C(Nc1cccnn1)N1CCN([C@@H]2CCOc3cc(C(F)(F)F)ccc32)CC1,enzyme activity,inhibitor,,20 µM,inhibition,2%
CC(C)(C)c1cc(C=C(C#N)C#N)cc(Br)c1O,enzyme activity,inhibitor,,0.5 µM,remaining activity,92.5%
C#Cc1n[nH]c2c(-c3cn([C@@H](C)c4ccccc4)c(=O)[nH]c3=O)cc(F)cc12,enzyme activity,inhibitor,,0.1 µM,inhibition,1.9%
O=c1[nH]c2ccccc2n1C1CCN(Cc2ccc(-c3[nH]c4cc5ncnc5cc4nc3-c3ccccc3)cc2)CC1,cell-free assay,,,0.5 µM,remaining signal,92.2%
COc1ncccc1-c1cnn2ccc(N3CCN(C(=O)OC(C)C)CC3)nc12,binding,,competition with immobilised ligand,1 µM,remaining binding,100%
COCc1c(-c2cc3cc(C)cc(OC)c3s2)c2c(N)ncnn2c1CN1CCNC(=O)C1,cell-free assay,,competition with immobilised ligand,1 µM,inhibition,91.7%
Cn1cncc1[C@](O)(COc1ccc(C#N)cc1-c1ccc(OC(F)(F)F)cc1)c1ccc(C#N)cc1,cell-free assay,,competition with immobilised ligand,1 µM,remaining binding,98%
Cn1cc(-c2cc(F)cc(N3CCn4c(cc5c4CCCC5)C3=O)c2CO)cc(Nc2ccc(N3CCN(C4COC4)CC3)cn2)c1=O,enzyme activity,inhibitor,,0.1 µM,inhibition,5%
Nc1ncc(-c2nc(N3CCOCC3)nc(N3CCOCC3)n2)c(C(F)F)n1,cell-free assay,,competition with immobilised ligand,10 µM,remaining binding,91%
Cn1cc(-c2cccc(N3CCc4c(sc5c4CC(C)(C)C5)C3=O)c2CO)cc(Nc2ccncn2)c1=O,enzyme activity,inhibitor,,1 µM,inhibition,2%
C#Cc1n[nH]c2c(-c3cn([C@@H](C)c4ccccn4)c(=O)[nH]c3=O)cc(F)cc12,enzyme activity,inhibitor,,0.1 µM,inhibition,2%
